Reference: ChEMBL document CHEMBL2346543, “Triazolopyridazine LRRK2 kinase inhibitors” (Bioorg Med Chem Lett, 2013)
Converted amounts (≈) assume the structure as drawn.

Assays:
[1] = target: Receptor tyrosine-protein kinase erbB-4 (Homo sapiens) (UniProt Q15303); assay: Inhibition of ErbB4 (unknown origin) at 1 uM
How it was run: (§1)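 Single-point panel run by an outside contract lab: inhibition of each of 40 selected kinases measured at 1 µM test compound; percent inhibition reported.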

[2] = tested on: Liver microsomes; assay: Metabolic stability in human liver microsomes; assay type: ADME, Microsome
[3] = Permeability of the compound; assay type: ADME; conditions: not told; read-out: permeability
[4] = target: Tyrosine-protein kinase JAK1 (Homo sapiens) (UniProt P23458); assay: Inhibition of Jak1 (unknown origin) at 1 uM; how it was run: as §1
[5] = target: Macrophage colony-stimulating factor 1 receptor (Homo sapiens) (UniProt P07333); assay: Inhibition of CSF1R (unknown origin) at 1 uM; how it was run: as §1
Chain of Macrophage colony-stimulating factor 1 receptor (Homo sapiens) (P07333 whole entry): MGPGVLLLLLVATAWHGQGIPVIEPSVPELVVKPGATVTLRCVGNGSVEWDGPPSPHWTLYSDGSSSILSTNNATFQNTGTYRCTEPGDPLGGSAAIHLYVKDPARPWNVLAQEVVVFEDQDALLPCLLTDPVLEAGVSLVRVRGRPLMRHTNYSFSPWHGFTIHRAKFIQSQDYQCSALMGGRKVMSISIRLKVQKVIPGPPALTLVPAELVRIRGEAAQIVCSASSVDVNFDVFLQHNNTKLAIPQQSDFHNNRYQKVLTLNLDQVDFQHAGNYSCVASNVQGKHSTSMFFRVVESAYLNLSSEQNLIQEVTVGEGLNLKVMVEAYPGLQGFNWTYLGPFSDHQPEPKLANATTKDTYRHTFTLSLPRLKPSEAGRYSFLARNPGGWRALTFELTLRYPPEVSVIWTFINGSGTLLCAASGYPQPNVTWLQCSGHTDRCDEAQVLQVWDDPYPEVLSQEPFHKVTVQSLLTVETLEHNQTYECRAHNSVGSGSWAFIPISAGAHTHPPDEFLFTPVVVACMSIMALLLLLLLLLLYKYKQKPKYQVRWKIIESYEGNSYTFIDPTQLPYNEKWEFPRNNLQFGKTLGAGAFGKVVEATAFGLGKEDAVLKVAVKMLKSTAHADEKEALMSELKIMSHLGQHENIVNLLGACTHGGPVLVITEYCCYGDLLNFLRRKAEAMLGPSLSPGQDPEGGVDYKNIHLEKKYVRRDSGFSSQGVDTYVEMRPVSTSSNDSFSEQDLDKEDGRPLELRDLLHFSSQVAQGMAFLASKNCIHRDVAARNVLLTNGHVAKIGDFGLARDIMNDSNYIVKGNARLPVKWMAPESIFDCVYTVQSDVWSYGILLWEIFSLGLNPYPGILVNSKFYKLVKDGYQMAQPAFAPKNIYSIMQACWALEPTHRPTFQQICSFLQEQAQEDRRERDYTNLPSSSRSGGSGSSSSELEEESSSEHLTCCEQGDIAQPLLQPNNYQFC

[6] = target: RAF proto-oncogene serine/threonine-protein kinase (Homo sapiens) (UniProt P04049); assay: Inhibition of Raf1 (unknown origin) at 1 uM; how it was run: as §1
[7] = species: Homo sapiens; assay: Inhibition of MAPK (unknown origin) at 1 uM; how it was run: as §1
[8] = species: Homo sapiens; assay: Selectivity ratio of IC50 for wild type LRRK2 (unknown origin) to IC50 for LRRK2 G2019S mutant (unknown origin)
How it was run: (§2)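 HTRF assay with GST-LRRK2 (G2019S or wild type) measuring inhibition of LRRKtide phosphorylation. Biotinylated LRRKtide substrate; detection with Eu(K)-labelled anti-phospho-Moesin antibody plus streptavidin-XL665, read at 620 and 665 nm. Ratio taken as wild-type IC50 over G2019S IC50.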

[9] = target: Cyclin-dependent kinase 1/cyclin B1 (Homo sapiens) (UniProt P06493+P14635); assay: Inhibition of CDK1/Cyclin B (unknown origin) at 1 uM; assay type: protein-complex assay; how it was run: as §1
[10] = target: Tyrosine-protein kinase SYK (Homo sapiens) (UniProt P43405); assay: Inhibition of Syk (unknown origin) at 1 uM; how it was run: as §1
[11] = target: Serine/threonine-protein kinase PLK1 (Homo sapiens) (UniProt P53350); assay: Inhibition of PLK1 (unknown origin) at 1 uM; how it was run: as §1
[12] = target: Proto-oncogene tyrosine-protein kinase receptor Ret (Homo sapiens) (UniProt P07949); assay: Inhibition of Ret (unknown origin) at 1 uM; how it was run: as §1
Chain of Proto-oncogene tyrosine-protein kinase receptor Ret (Homo sapiens) (P07949 whole entry): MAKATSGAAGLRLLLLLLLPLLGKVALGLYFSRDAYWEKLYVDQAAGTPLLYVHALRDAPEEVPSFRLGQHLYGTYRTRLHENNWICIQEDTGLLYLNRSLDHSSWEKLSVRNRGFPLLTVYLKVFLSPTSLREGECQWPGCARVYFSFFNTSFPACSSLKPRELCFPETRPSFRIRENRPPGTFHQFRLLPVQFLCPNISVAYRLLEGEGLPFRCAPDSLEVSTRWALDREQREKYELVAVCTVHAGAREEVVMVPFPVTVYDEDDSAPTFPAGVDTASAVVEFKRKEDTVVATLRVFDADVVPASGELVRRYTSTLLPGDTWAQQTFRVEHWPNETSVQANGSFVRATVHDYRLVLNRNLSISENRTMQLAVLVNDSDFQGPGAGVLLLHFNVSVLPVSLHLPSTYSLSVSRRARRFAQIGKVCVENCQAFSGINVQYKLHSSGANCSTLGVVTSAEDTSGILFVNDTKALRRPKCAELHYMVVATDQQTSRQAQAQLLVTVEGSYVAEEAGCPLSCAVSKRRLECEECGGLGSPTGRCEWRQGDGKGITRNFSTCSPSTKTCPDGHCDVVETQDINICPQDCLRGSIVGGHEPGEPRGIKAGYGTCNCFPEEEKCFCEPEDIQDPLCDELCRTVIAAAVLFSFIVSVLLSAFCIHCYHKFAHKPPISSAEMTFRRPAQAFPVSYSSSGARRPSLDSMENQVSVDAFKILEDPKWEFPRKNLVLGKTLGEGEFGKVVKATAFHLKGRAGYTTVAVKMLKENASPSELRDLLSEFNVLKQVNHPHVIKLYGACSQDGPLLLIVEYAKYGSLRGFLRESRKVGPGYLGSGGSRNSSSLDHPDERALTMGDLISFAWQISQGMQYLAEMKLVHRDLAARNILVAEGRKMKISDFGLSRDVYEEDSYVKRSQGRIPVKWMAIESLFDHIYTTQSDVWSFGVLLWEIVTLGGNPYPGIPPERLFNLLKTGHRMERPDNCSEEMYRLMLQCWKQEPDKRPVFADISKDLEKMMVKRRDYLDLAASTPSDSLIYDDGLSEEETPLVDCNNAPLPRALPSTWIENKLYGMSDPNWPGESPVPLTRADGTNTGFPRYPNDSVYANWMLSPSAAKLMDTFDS

[13] = target: Platelet-derived growth factor receptor alpha (Homo sapiens) (UniProt P16234); assay: Inhibition of PDGFRalpha (unknown origin) at 1 uM; how it was run: as §1
[14] = target: Phosphatidylinositol 4,5-bisphosphate 3-kinase catalytic subunit alpha isoform (Homo sapiens) (UniProt P42336); assay: Inhibition of PIK3CA (unknown origin) at 1 uM; how it was run: as §1
[15] = target: Aurora kinase A (Homo sapiens) (UniProt O14965); assay: Inhibition of Aurora A (unknown origin) at 1 uM; how it was run: as §1
[16] = target: Receptor-type tyrosine-protein kinase FLT3 (Homo sapiens) (UniProt P36888); assay: Inhibition of Flt3 (unknown origin) at 1 uM; how it was run: as §1
[17] = target: Cyclin-dependent kinase 5/CDK5 activator 1 (Homo sapiens) (UniProt Q00535+Q15078); assay: Inhibition of CDK5/p25 (unknown origin) at 1 uM; assay type: protein-complex assay; how it was run: as §1
[18] = target: RAC-alpha serine/threonine-protein kinase (Homo sapiens) (UniProt P31749); assay: Inhibition of Akt1 (unknown origin) at 1 uM; how it was run: as §1
Chain of RAC-alpha serine/threonine-protein kinase (Homo sapiens) (P31749 whole entry): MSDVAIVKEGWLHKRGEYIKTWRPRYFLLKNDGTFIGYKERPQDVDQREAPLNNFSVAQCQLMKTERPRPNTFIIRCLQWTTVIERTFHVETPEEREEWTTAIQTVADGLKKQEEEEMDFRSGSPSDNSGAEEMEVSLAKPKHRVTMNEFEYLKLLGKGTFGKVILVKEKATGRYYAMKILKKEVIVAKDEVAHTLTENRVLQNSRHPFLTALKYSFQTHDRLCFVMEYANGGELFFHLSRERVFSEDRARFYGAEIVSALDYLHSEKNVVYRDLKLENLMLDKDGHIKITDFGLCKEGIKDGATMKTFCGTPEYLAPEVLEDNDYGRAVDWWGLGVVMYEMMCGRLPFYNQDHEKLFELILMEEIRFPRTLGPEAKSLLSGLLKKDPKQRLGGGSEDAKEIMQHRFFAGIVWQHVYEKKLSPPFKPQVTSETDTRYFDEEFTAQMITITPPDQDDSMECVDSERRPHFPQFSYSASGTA

[19] = Kinetic solubility of the compound in isotonic buffer at pH 7.4; assay type: physicochemical; conditions: read-out: Kinetic_solubility
[20] = tested on: Liver microsomes; assay: Metabolic stability in rat liver microsomes after 30 mins; assay type: ADME, Microsome; conditions: 0.5 h
How it was run: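 Compound incubated with NADPH-supplemented rat liver microsomes at 37 °C for 30 min; parent consumption and sulfoxide/sulfone metabolite formation monitored.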

[21] = target: Glycogen synthase kinase-3 beta (Homo sapiens) (UniProt P49841); assay: Inhibition of GSK3beta (unknown origin) at 1 uM; how it was run: as §1
[22] = target: Tyrosine-protein kinase ABL1 (Homo sapiens) (UniProt P00519); assay: Inhibition of Abl1 (unknown origin) at 1 uM; how it was run: as §1
[23] = target: Serine/threonine-protein kinase Chk1 (Homo sapiens) (UniProt O14757); assay: Inhibition of Chek1 (unknown origin) at 1 uM; how it was run: as §1
[24] = target: Dual specificity protein kinase TTK (Homo sapiens) (UniProt P33981); assay: Inhibition of Ttk (unknown origin) at 1 uM; how it was run: as §1
[25] = target: Leucine-rich repeat serine/threonine-protein kinase 2 (Homo sapiens, UniProt Q5S007); assay: Inhibition of wild type LRRK2 (unknown origin) by TR-FRET assay; how it was run: as §2
Chain of Leucine-rich repeat serine/threonine-protein kinase 2 (Homo sapiens, UniProt Q5S007) (Q5S007 whole entry): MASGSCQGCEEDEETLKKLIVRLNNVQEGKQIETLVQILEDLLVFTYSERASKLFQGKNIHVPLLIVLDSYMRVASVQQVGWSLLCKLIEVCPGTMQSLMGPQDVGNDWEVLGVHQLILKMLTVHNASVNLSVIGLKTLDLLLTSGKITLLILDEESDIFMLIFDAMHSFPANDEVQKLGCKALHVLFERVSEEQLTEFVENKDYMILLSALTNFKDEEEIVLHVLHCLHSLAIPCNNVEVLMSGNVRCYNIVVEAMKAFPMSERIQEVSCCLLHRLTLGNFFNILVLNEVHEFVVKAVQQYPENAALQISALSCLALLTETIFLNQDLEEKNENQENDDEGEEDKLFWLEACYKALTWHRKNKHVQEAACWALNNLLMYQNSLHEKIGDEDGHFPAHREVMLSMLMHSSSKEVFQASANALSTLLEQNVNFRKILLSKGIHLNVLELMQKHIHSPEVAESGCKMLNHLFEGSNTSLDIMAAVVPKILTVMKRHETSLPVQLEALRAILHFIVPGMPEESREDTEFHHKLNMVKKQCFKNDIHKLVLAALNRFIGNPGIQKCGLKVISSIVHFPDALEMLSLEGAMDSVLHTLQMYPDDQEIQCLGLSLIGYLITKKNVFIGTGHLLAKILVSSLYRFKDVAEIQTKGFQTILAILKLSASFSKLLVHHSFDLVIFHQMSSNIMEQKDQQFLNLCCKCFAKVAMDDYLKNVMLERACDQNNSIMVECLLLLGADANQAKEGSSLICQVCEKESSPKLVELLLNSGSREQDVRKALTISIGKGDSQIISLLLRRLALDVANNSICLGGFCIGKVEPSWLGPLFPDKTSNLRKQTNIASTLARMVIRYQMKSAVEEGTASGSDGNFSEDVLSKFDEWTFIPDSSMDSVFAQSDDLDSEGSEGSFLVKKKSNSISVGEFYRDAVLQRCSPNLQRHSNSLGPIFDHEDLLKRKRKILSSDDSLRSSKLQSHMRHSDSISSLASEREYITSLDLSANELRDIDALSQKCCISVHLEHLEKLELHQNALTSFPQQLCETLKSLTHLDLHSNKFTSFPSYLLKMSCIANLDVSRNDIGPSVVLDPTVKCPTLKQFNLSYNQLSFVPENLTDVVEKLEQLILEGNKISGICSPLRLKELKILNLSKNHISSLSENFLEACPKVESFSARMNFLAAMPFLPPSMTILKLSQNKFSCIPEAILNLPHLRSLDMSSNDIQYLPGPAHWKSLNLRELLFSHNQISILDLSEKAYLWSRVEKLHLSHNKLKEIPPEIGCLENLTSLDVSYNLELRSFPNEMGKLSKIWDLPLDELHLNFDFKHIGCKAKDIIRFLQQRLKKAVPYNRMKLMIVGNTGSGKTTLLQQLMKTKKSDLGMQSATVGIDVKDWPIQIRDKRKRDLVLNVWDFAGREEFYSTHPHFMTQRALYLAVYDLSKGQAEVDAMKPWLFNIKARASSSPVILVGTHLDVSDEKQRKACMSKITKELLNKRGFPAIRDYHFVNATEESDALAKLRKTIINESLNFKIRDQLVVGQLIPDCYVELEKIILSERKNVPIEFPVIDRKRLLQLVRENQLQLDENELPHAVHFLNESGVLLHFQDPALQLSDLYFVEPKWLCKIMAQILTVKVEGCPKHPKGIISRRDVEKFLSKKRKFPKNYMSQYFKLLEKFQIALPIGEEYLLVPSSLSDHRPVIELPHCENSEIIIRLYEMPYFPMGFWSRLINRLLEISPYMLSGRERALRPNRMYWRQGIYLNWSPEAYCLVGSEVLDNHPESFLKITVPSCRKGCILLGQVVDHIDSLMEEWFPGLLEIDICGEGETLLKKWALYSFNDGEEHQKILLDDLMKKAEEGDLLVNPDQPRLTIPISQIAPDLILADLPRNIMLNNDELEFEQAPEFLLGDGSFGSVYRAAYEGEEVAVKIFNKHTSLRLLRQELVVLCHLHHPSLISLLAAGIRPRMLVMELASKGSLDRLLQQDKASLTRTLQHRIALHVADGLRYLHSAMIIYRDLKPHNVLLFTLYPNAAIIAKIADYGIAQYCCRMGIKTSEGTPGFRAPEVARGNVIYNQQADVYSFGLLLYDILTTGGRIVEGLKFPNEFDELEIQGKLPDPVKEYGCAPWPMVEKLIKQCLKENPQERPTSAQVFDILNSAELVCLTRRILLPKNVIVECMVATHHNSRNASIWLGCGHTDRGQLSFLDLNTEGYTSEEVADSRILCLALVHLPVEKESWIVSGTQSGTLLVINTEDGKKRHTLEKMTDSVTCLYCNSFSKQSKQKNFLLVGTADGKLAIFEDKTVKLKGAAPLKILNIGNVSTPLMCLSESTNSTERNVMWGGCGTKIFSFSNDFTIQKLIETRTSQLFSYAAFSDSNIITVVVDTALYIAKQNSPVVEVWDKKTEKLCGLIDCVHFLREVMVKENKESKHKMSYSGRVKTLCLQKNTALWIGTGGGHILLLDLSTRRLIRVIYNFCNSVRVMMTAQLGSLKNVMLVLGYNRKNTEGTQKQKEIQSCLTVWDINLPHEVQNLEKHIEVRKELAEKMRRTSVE

[26] = target: Leucine-rich repeat serine/threonine-protein kinase 2 (Homo sapiens, UniProt Q5S007, G2019S); assay: Inhibition of LRRK2 G2019S mutant (unknown origin) by TR-FRET assay; how it was run: as §2
Chain of Leucine-rich repeat serine/threonine-protein kinase 2 (Homo sapiens, UniProt Q5S007, G2019S) (Q5S007 whole entry G2019S): as the sequence (Q5S007 whole entry) above, with G2019S counted along it

[27] = tested on: P-gp; assay: Efflux ratio in P-gp (unknown origin) mediated drug transport; assay type: ADME; conditions: human, not told

Q: Which inhibition [1] does the source give for `FC(F)(F)c1cccc(Sc2ccc3nnc(-c4ccccc4)n3n2)c1` here?
A: < 18%

Q: What about the Stability [2] of the same compound?
A: Stable

Q: And the Papp [3]?
A: 21 nm/s

Q: And the inhibition [4]?
A: < 18%

Q: What about the inhibition [5] of the same compound?
A: < 18%

Q: What about the inhibition [6] of the same compound?
A: < 18%

Q: And the inhibition [7]?
A: < 18%

Q: And the Ratio IC50 [8]?
A: 4.8

Q: And the inhibition [9]?
A: < 18%

Q: And the inhibition [10]?
A: < 18%

Q: What about the inhibition [11] of the same compound?
A: < 18%

Q: What about the inhibition [12] of the same compound?
A: < 18%

Q: And the inhibition [13]?
A: < 18%

Q: What about the inhibition [14] of the same compound?
A: < 18%

Q: And the inhibition [15]?
A: < 18%

Q: And the inhibition [16]?
A: < 18%

Q: And the inhibition [17]?
A: < 18%

Q: What about the inhibition [18] of the same compound?
A: < 18%

Q: What about the solubility kinetic [19] of the same compound?
A: 9 µM (≈ 3.35 µg/mL)

Q: And the Stability [20]?
A: Unstable

Q: And the inhibition [21]?
A: < 18%

Q: And the inhibition [22]?
A: < 18%

Q: And the inhibition [23]?
A: < 18%

Q: What about the inhibition [24] of the same compound?
A: < 18%

Q: What about the IC50 [25] of the same compound?
A: 0.242 µM

Q: What about the IC50 [26] of the same compound?
A: 0.05 µM

Q: Which results are given for `COC(=O)C(C)Sc1ccc2nnc(-c3cccs3)n2n1` (configuration not stated)?
A: Papp [3]: 280 nm/s; Ratio IC50 [8]: 2.7; efflux ratio [27]: 0.8; solubility kinetic [19]: 72 µM (≈ 23.1 µg/mL); IC50 [25]: 0.535 µM; IC50 [26]: 0.2 µM
